From ChEMBL document CHEMBL5058577, “EUbOPEN Chemogenomics Library 2 (Multiplex)” (2022)

Test system: HEK-293T
Assay: Multiplex assay against HEK293T
Format: toxicity, cell-based
Conditions: human
How it was run: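 Imaging took place on a CQ1 microscope at 37°C and 5% CO2 once compound had been added to live cells stained at seeding with Hoechst33342, BioTracker Green Microtubule Cytoskeleton Dye, MitoTracker Red and Annexin V Alexa Fluor 680. CellPathfinder machine-learning gating classed cells as Hoechst high-intensity objects or normal cells, classed normal cells as having healthy, pyknosed or fragmented nuclei, and classed pyknosed cells as mitotic or apoptotic. Tubulin, mitochondrial-mass and membrane-permeability phenotypes are per cents of the healthy-nucleus cells.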

[1] = 12 h, 1 µM, compound concentration 1 uM, replicate 1
[2] = 12 h, 1 µM, compound concentration 1 uM, replicate 2
[3] = 12 h, 10 µM, compound concentration 10 uM, replicate 1
[4] = 12 h, 10 µM, compound concentration 10 uM, replicate 2
[5] = 24 h, 1 µM, compound concentration 1 uM, replicate 1
[6] = 24 h, 1 µM, compound concentration 1 uM, replicate 2
[7] = 24 h, 10 µM, compound concentration 10 uM, replicate 1
[8] = 24 h, 10 µM, compound concentration 10 uM, replicate 2
[9] = 48 h, 1 µM, compound concentration 1 uM, replicate 1
[10] = 48 h, 1 µM, compound concentration 1 uM, replicate 2
[11] = 48 h, 10 µM, compound concentration 10 uM, replicate 1
[12] = 48 h, 10 µM, compound concentration 10 uM, replicate 2

## O=C(NCCNCC(O)COc1ccc(O)cc1)N1CCOCC1.O=C(NCCNCC(O)COc1ccc(O)cc1)N1CCOCC1.O=C(O)/C=C/C(=O)O (stereo unspecified) [XAMOTEROL FUMARATE]
[1]
  Population Apoptotic (%): 39%
  Population Fragmented Nuclei (%): 5%
  Population Healthy Nuclei (%): 79%
  Population Hoechst High Intensity Objects (%): 4%
  Population Membrane Permeable-Phenotype (%): 0%
  Population Mitochondria Different-Phenotype (%): 39%
  Population Mitotic Cells (%): 60%
  Population Normal (%): 95%
  Population Pyknosed Nuclei (%): 14%
  Population Tubulin-Different-Phenotype (%): 26%
  Total Cell Count: 339
[2]
  Population Apoptotic (%): 60%
  Population Healthy Nuclei (%): 76%
  Population Hoechst High Intensity Objects (%): 14%
  Population Mitochondria Different-Phenotype (%): 57%
  Population Mitotic Cells (%): 39%
  Population Normal (%): 85%
  Population Pyknosed Nuclei (%): 17%
  Population Tubulin-Different-Phenotype (%): 21%
  Total Cell Count: 271
[3]
  Population Apoptotic (%): 35%
  Population Fragmented Nuclei (%): 7%
  Population Healthy Nuclei (%): 83%
  Population Hoechst High Intensity Objects (%): 6%
  Population Membrane Permeable-Phenotype (%): 0%
  Population Mitochondria Different-Phenotype (%): 39%
  Population Mitotic Cells (%): 65%
  Population Normal (%): 93%
  Population Pyknosed Nuclei (%): 8%
  Population Tubulin-Different-Phenotype (%): 19%
  Total Cell Count: 499
[4]
  Population Apoptotic (%): 29%
  Population Fragmented Nuclei (%): 4%
  Population Healthy Nuclei (%): 86%
  Population Hoechst High Intensity Objects (%): 5%
  Population Mitochondria Different-Phenotype (%): 62%
  Population Mitotic Cells (%): 70%
  Population Normal (%): 94%
  Population Pyknosed Nuclei (%): 9%
  Population Tubulin-Different-Phenotype (%): 23%
  Total Cell Count: 406
[5]
  Population Apoptotic (%): 26%
  Population Fragmented Nuclei (%): 8%
  Population Healthy Nuclei (%): 78%
  Population Hoechst High Intensity Objects (%): 6%
  Population Membrane Permeable-Phenotype (%): 0%
  Population Mitochondria Different-Phenotype (%): 18%
  Population Mitotic Cells (%): 73%
  Population Normal (%): 93%
  Population Pyknosed Nuclei (%): 12%
  Population Tubulin-Different-Phenotype (%): 17%
  Total Cell Count: 475
[6]
  Population Apoptotic (%): 45%
  Population Fragmented Nuclei (%): 9%
  Population Healthy Nuclei (%): 80%
  Population Hoechst High Intensity Objects (%): 13%
  Population Mitochondria Different-Phenotype (%): 38%
  Population Mitotic Cells (%): 54%
  Population Normal (%): 86%
  Population Pyknosed Nuclei (%): 10%
  Population Tubulin-Different-Phenotype (%): 15%
  Total Cell Count: 366
[7]
  Population Apoptotic (%): 21%
  Population Fragmented Nuclei (%): 9%
  Population Healthy Nuclei (%): 79%
  Population Hoechst High Intensity Objects (%): 5%
  Population Membrane Permeable-Phenotype (%): 0%
  Population Mitochondria Different-Phenotype (%): 25%
  Population Mitotic Cells (%): 78%
  Population Normal (%): 94%
  Population Pyknosed Nuclei (%): 11%
  Population Tubulin-Different-Phenotype (%): 12%
  Total Cell Count: 632
[8]
  Population Apoptotic (%): 33%
  Population Fragmented Nuclei (%): 7%
  Population Healthy Nuclei (%): 85%
  Population Hoechst High Intensity Objects (%): 4%
  Population Mitochondria Different-Phenotype (%): 42%
  Population Mitotic Cells (%): 66%
  Population Normal (%): 95%
  Population Pyknosed Nuclei (%): 7%
  Population Tubulin-Different-Phenotype (%): 17%
  Total Cell Count: 542
[9]
  Population Apoptotic (%): 21%
  Population Fragmented Nuclei (%): 14%
  Population Healthy Nuclei (%): 77%
  Population Hoechst High Intensity Objects (%): 2%
  Population Membrane Permeable-Phenotype (%): 2%
  Population Mitochondria Different-Phenotype (%): 11%
  Population Mitotic Cells (%): 78%
  Population Normal (%): 97%
  Population Pyknosed Nuclei (%): 7%
  Population Tubulin-Different-Phenotype (%): 9%
  Total Cell Count: 918
[10]
  Population Apoptotic (%): 41%
  Population Fragmented Nuclei (%): 11%
  Population Healthy Nuclei (%): 81%
  Population Hoechst High Intensity Objects (%): 4%
  Population Membrane Permeable-Phenotype (%): 0%
  Population Mitochondria Different-Phenotype (%): 18%
  Population Mitotic Cells (%): 58%
  Population Normal (%): 95%
  Population Pyknosed Nuclei (%): 6%
  Population Tubulin-Different-Phenotype (%): 10%
  Total Cell Count: 526
[11]
  Population Apoptotic (%): 17%
  Population Fragmented Nuclei (%): 15%
  Population Healthy Nuclei (%): 79%
  Population Hoechst High Intensity Objects (%): 0%
  Population Membrane Permeable-Phenotype (%): 1%
  Population Mitochondria Different-Phenotype (%): 13%
  Population Mitotic Cells (%): 82%
  Population Normal (%): 99%
  Population Pyknosed Nuclei (%): 5%
  Population Tubulin-Different-Phenotype (%): 6%
  Total Cell Count: 1116
[12]
  Population Apoptotic (%): 25%
  Population Fragmented Nuclei (%): 16%
  Population Healthy Nuclei (%): 77%
  Population Hoechst High Intensity Objects (%): 2%
  Population Membrane Permeable-Phenotype (%): 0%
  Population Mitochondria Different-Phenotype (%): 16%
  Population Mitotic Cells (%): 74%
  Population Normal (%): 97%
  Population Tubulin-Different-Phenotype (%): 10%
  Total Cell Count: 827
